pIC50: −log10 of the molar value. Calls of active or inactive are those of the source. No cut-off for these calls is given here.
How the values were obtained:
[1] = Cytotoxicity against human LCC6 cells after 48 hrs by MTT assay; format: functional, cell-based; details: LCC-6, 48 h
NCI-H460 [2] = experiment: Cytotoxicity against human H460 cells after 48 hrs by MTT assay; format: functional, cell-based; details: NCI-H460, 48 h
NCI-H460 [3] = experiment: Induction of apoptosis in human H460 cells by annexin V apoptosis assay; format: functional, cell-based
LCC6 = experiment: Induction of apoptosis in human LCC6 cells by annexin V apoptosis assay; format: functional, cell-based
Endothelial cell = experiment: Induction of apoptosis in human endothelial cells by annexin V apoptosis assay; format: functional, cell-based
[4] = Plasma clearance in mouse at 38.2 umol/kg, ip
[5] = Cmax in mouse at 38.2 umol/kg, ip within 30 mins; details: in vivo
[6] = Tmax in mouse at 38.2 umol/kg, ip; details: in vivo
[7] = AUC (0 to 480 mins) in mouse at 38.2 umol/kg, ip; details: plasma
[8] = Half life in mouse at 38.2 umol/kg, ip; details: in vivo
SK-MEL-28 [9] = experiment: Inhibition of tumor growth in VEGF expressing human SK-MEL-28 cells xenografted in mouse at 10 mg/kg, ip administered every altenative day for 24 days; format: functional; details: SK-MEL-28, ip, 576 h, route intraperitoneal
Mus musculus = experiment: Toxicity in VEGF expressing human SK-MEL-28 cells xenografted in mouse assessed as effect on histological indications at 5 to 10 mg/kg, ip daily for 24 days; details: in vivo
[10] = Plasma clearance in mouse at 36.8 umol/kg, ip
[11] = AUC (0 to 480 mins) in mouse at 36.8 umol/kg, ip; details: plasma
[12] = Tmax in mouse at 36.8 umol/kg, ip; details: in vivo
[13] = Cmax in mouse at 36.8 umol/kg, ip within 30 mins; details: in vivo
[14] = Inhibition of tumor growth in human SK-MEL-28V+ cells xenografted in mouse at 20 mg/kg, ip administered every altenative day for 24 days; format: functional; details: 576 h, route intraperitoneal
In short: (§1)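 SK-MEL-28 V+ cells (engineered to overexpress VEGF) of over 95% viability were used to grow primary tumours in mice. These tumours were cut into 1 mm³ explants and implanted subcutaneously. Once tumours were palpable, mice were randomized and dosed intraperitoneally for 24 days: daily at 5 or 10 mg/kg, or every second day at 20 mg/kg. Tumours were measured by caliper every 2–5 days. Body weight and histology were assessed for toxicity.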

[15] = Half life in mouse at 36.8 umol/kg, ip; details: in vivo
SK-MEL-28 [16] = experiment: Antitumor activity against VEGF expressing human SK-MEL-28 cells xenografted in mouse assessed as loss of body weight at 5 to 10 mg/kg, ip after 24 days; format: functional, organism-based; in short: as §1

Compound	pIC50 [1]	pIC50 (NCI-H460 [2])	Activity (NCI-H460 [3])	Activity (LCC6)	Activity (Endothelial cell)	also measured
COc1ccc(-n2c3cssc-3c(NC(=O)c3ccc(C(F)(F)F)cc3)c2=O)c(OC)c1	7.07	8.15	Active	Active	Active	
CC(C)c1c(O)cc(C(=O)Nc2c3sscc-3n(Cc3ccccc3)c2=O)cc1O	6.60	6.77	Active	Active	Active	
COc1ccc(-n2c3cssc-3c(NC(=O)c3cc(O)c(C(C)C)c(O)c3)c2=O)c(OC)c1	7.15	7.14	Active	Active	Active	clearance [4]: 6.3 mL/min/kg; Cmax [5]: 106 µM; Tmax [6]: 3 min; AUC(0-t) at 8 h [7]: 102 µM·h; half-life [8]: 1.57 h
COc1ccc(-n2c3cssc-3c(NC(=O)C(F)(F)F)c2=O)c(OC)c1	7.22	6.77	Active	Active	Active	
CC(=O)O[C@H]1C(=O)[C@@]2(C)[C@H]([C@H](OC(=O)c3ccccc3)[C@]3(O)C[C@H](OC(=O)[C@H](O)[C@@H](NC(=O)c4ccccc4)c4ccccc4)C(C)=C1C3(C)C)[C@]1(OC(C)=O)CO[C@@H]1C[C@@H]2O [PACLITAXEL]						inhibition in vivo at 10 mg/kg (SK-MEL-28 [9]): 37%
CCCCC(C)C(=O)Nc1c2sscc-2[nH]c1=O (stereo not drawn)	6.70	6.70	Active	Active	Active	
COc1ccc(C(=O)Nc2c3sscc-3n(-c3ccc(OC)cc3OC)c2=O)c(OC)c1	6.60	7.96	Active	Active	Active	
CC(=O)Nc1c2sscc-2n(-c2ccc(C)cc2)c1=O	6.66	7.36	Active	Active	Active	
COc1ccc(-n2c3cssc-3c(NC(=O)C(F)(F)F)c2=O)cc1	6.66	6.72	Active	Active	Active	
COc1ccc(-n2c3cssc-3c(NC(=O)c3cc(C(F)(F)F)cc(C(F)(F)F)c3)c2=O)c(OC)c1	6.80	6.89	Active	Active	Active	Activity (Mus musculus): Active; clearance [10]: 2.9 mL/min/kg; AUC(0-t) at 8 h [11]: 210 µM·h; Tmax [12]: 0.5 h; Cmax [13]: 57 µM; inhibition in vivo at 20 mg/kg [14]: 58%; half-life [15]: 2.67 h; Activity (SK-MEL-28 [16]): Active
CC(C)c1ccc(-n2c3cssc-3c(NC(=O)c3cc(O)c(C(C)C)c(O)c3)c2=O)cc1	7.40	6.82	Active	Active	Active	
COc1ccc(-n2c3cssc-3c(NC(=O)c3cc(F)cc(F)c3)c2=O)c(OC)c1	6.46	7.96	Active	Active	Active	
COc1ccc(-n2c3cssc-3c(NC(C)=O)c2=O)cc1	6.66	7.28	Active	Active	Active	
COc1ccc(-n2c3cssc-3c(NC(=O)c3cccs3)c2=O)c(OC)c1	6.68	8.10	Active	Active	Active	
CC(=O)Nc1c2sscc-2n(Cc2ccccc2)c1=O		6.05	Active	Active	Active	
COc1ccc(-n2c3cssc-3c(NC(=O)c3ccco3)c2=O)c(OC)c1	7.55	7.30	Active	Active	Active	
COc1ccc(-n2c3cssc-3c(NC(C)=O)c2=O)c(OC)c1	6.72	7.52	Active	Active	Active	
O=C(Nc1c2sscc-2n(Cc2ccccc2)c1=O)c1cc(C(F)(F)F)cc(C(F)(F)F)c1	5.93	6.15	Active	Active	Active	

From ChEMBL document CHEMBL1148030, “Substituted 6-amino-4H-[1,2]dithiolo[4,3-b]pyrrol-5-ones: synthesis, structure-activity relationships, and cytotoxic activity on selected human cancer cell lines” (Bioorg Med Chem, 2007)
